Series [1] in a line: Antioxidant activity assessed as galvinoxyl radical scavenging activity in ethyl acetate by UV-visible spectroscopy. Format: functional. In outline: (§1)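 The rate constant k (M−1 s−1) came from the slope of pseudo-first-order kobs against compound concentration. Some rates were instead taken from second-order kinetics at a 1/1 compound/GO• ratio. Values are mean±SD of three determinations.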

Series [2] in a line: Antioxidant activity assessed as galvinoxyl radical scavenging activity in methanol by UV-visible spectroscopy. Type of series: functional. In outline: as §1
In the next series the test system is HepG2. Nature of the series: Growth inhibition of human HepG2 cells after 72 hrs by sulforhodamine B assay. Format: functional, cell-based. Particulars: HepG2, 72 h. On the technique in general: The SRB assay estimates cell density from bound dye.
Series [3] can be described thus: Stability in PBS at pH 7.4 by UV-visible spectroscopy. Format: physicochemical. Particulars: buffer.
Series [4] can be described thus: Stability in PBS at pH 7.4 by UV-visible spectroscopy in presence of HSA. Type of series: physicochemical. Particulars: buffer.
A short description of series [5]: Antioxidant activity assessed as against AAPH-induced oxidative damage of pBR322 plasmid DNA assessed as single strand breakage at 10 uM by gel electrophoresis. Type of series: functional. In outline:
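Supercoiled pBR322 plasmid DNA (100 ng) incubated with AAPH and/or test compound in PBS, pH 7.4, at 37 °C for 60 min. Strand breakage was assessed by agarose gel electrophoresis as conversion of the supercoiled form to open-circular (single-strand break) and linear (double-strand break) DNA.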

The source made the active and inactive calls. The rule behind the calls is not given here.

As usually defined, the IC50 is the concentration that gives 50% inhibition. Read a high IC50 as weaker potency in that assay.

With `COc1ccc(/N=C/c2ccc(O)cc2)cc1`, the Activity in series [1] was found to be 1.1 M⁻¹ s⁻¹; in series [2], 2.48 M⁻¹ s⁻¹. For the same compound, the concentration for half-maximal inhibition (IC50) with HepG2 was over 300 µM.

Regarding `Oc1ccc(/N=C/c2ccc(O)c(O)c2)cc1`, the Stability result in series [3] is given as “Unstable”; in series [4], “Stable”. For the same compound, the Activity was 1080 M⁻¹ s⁻¹ in series [1] and 14800 M⁻¹ s⁻¹ in series [2]. Further, the IC50 with HepG2 was 5.6 µM. The outcome in series [5] was Active.

`Oc1ccccc1/C=N/c1ccccc1` [2-((PHENYLIMINO)METHYL)PHENOL]: the Activity was 0.01 M⁻¹ s⁻¹ in series [1] and 0.04 M⁻¹ s⁻¹ in series [2]. In the series with HepG2, this compound gave an IC50 of over 300 µM.

Turning to `Oc1ccc(/N=C/c2ccccc2)cc1` [4-(BENZYLIDENEAMINO)PHENOL], the results for the Activity in series [1] and in series [2] were 31.9 M⁻¹ s⁻¹ and 120 M⁻¹ s⁻¹, respectively. The compound also came in with an IC50 in the series on HepG2 of 108 µM.

`COc1cc([C@@H]2c3cc4c(cc3[C@@H](O[C@@H]3O[C@@H]5CO[C@@H](C)O[C@H]5[C@H](O)[C@H]3O)[C@H]3COC(=O)[C@H]23)OCO4)cc(OC)c1O` [ETOPOSIDE] displayed an IC50 in the series with HepG2 of 4.1 µM.

For the compound `Oc1ccc(/C=C/c2cc(O)cc(O)c2)cc1` [RESVERATROL], the Activity in series [1] is 13.4 M⁻¹ s⁻¹; in series [2] it was 42 M⁻¹ s⁻¹. Half-maximal inhibition with HepG2 (IC50) required 79.6 µM. Moreover, the outcome in series [5] was Active.

For the origin of these results see ChEMBL document CHEMBL1156217, “Antioxidant and antiproliferative activities of hydroxyl-substituted Schiff bases” (Bioorg Med Chem Lett, 2010).
